Results gathered from unrelated publications.
Compare with care: the assays were run in different laboratories. In brackets after ≈: the same amount, converted by molar mass.

SMILES	organism	test	system	setting	measurement	value
O=C(O)c1ccc(-n2cc(COc3cccc4cccnc34)nn2)cc1	Escherichia coli	microbial growth, broth dilution	ATCC25922		IC50	108 µg/mL (≈ 313 µM)
O=C1NC(=S)S/C1=C\c1ccc(-c2ccc(N(c3ccccc3)c3ccccc3)cc2)cc1	Micrococcus luteus	microbial killing, broth dilution	ATCC10240		MBC	500 µg/mL (≈ 1080 µM)
Cc1cc(NC(=O)Nc2ccc3c(c2)OC(F)(F)O3)ccc1Cl	Staphylococcus aureus	microbial growth	NCTC8325		MIC	0.5 µM (≈ 0.17 µg/mL)
Cc1nn(-c2nc3ccc(Cl)cc3s2)c2c1C(=O)c1ccccc1-2	Staphylococcus aureus	microbial growth, well diffusion	NCIM5021	125 µg/mL	inhibition zone	10 mm
O=S(=O)(c1cccc2cnccc12)N1CCCNCC1	Staphylococcus aureus	microbial growth	NCTC8325		MIC	> 30 µM
O=[N+]([O-])c1ccc(S(=O)(=O)Oc2cccc3cccnc23)cc1	Escherichia coli	microbial growth, broth dilution	ATCC25922		IC50	215 µg/mL (≈ 650 µM)
O=C(O)CN1C(=O)/C(=C/c2ccc(-c3ccc(N(c4ccccc4)c4ccccc4)cc3)cc2)NC1=S	Micrococcus luteus	microbial killing, broth dilution	ATCC10240		MBC	31.3 µg/mL (≈ 61.9 µM)
C#CCCCCC(=O)Nc1ccccc1	Staphylococcus aureus	microbial growth	NCTC8325		MIC	> 100 µM
O=C1NC(=S)N/C1=C\c1ccc(-c2ccc(N(c3ccccc3)c3ccccc3)cc2)c2ccccc12	Micrococcus luteus	microbial killing, broth dilution	ATCC10240		MBC	> 1000 µg/mL
CC(C)Cc1nn(-c2nc3ccc(Cl)cc3s2)c2c1C(=O)c1ccccc1-2	Staphylococcus aureus	microbial growth, well diffusion	NCIM5021	125 µg/mL	inhibition zone	10 mm
CCCS(=O)(=O)Nc1ccc(F)c(C(=O)c2c[nH]c3ncc(Cl)cc23)c1F	Staphylococcus aureus	microbial growth	NCTC8325		MIC	> 30 µM
O=C1NC(=S)S/C1=C\c1ccc(-c2ccc(N(c3ccccc3)c3ccccc3)cc2)c2ccccc12	Micrococcus luteus	microbial killing, broth dilution	ATCC10240		MBC	> 1000 µg/mL
COc1ccc(-c2ccc3c(N4CCOC[C@@H]4C)nc(N4CCOC[C@@H]4C)nc3n2)cc1CO	Staphylococcus aureus	microbial growth	NCTC8325		MIC	> 30 µM
Cc1ccc(C(C)C)cc1OCc1cn(-c2ccc(C(=O)O)cc2)nn1	Escherichia coli	microbial growth, broth dilution	ATCC25922		IC50	15.3 µg/mL (≈ 43.5 µM)
Cc1ccc2nc(-n3nc(C)c4c3-c3ccccc3C4=O)sc2c1	Staphylococcus aureus	microbial growth, well diffusion	NCIM5021	1000 µg/mL	inhibition zone	12 mm
CNC(=O)c1cc(Oc2ccc(NC(=O)Nc3ccc(Cl)c(C(F)(F)F)c3)c(F)c2)ccn1	Staphylococcus aureus	microbial growth	NCTC8325		MIC	3 µM (≈ 1.45 µg/mL)
COc1ccc2nc(-n3nc(CC(C)C)c4c3-c3ccccc3C4=O)sc2c1	Staphylococcus aureus	microbial growth, well diffusion	NCIM5021	500 µg/mL	inhibition zone	12 mm
O=C1C=C(OCc2cn(-c3ccc(Cl)cc3)nn2)C(=O)c2ccccc21	Escherichia coli	microbial growth, broth dilution	ATCC25922		IC50	306 µg/mL (≈ 836 µM)
Cc1ccc(Nc2nccc(N(C)c3ccc4c(C)n(C)nc4c3)n2)cc1S(N)(=O)=O	Staphylococcus aureus	microbial growth	NCTC8325		MIC	> 30 µM
CC(C)Cc1nn(-c2nc3ccc(Br)cc3s2)c2c1C(=O)c1ccccc1-2	Staphylococcus aureus	microbial growth, well diffusion	NCIM5021	1000 µg/mL	inhibition zone	21 mm
O=C(O)CN1C(=O)/C(=C/c2ccc(-c3ccc(N(c4ccccc4)c4ccccc4)cc3)c3ccccc23)NC1=S	Micrococcus luteus	microbial killing, broth dilution	ATCC10240		MBC	> 1000 µg/mL
Cc1ccc2nc(-n3nc(C(C)C)c4c3-c3ccccc3C4=O)sc2c1	Staphylococcus aureus	microbial growth, well diffusion	NCIM5021	250 µg/mL	inhibition zone	13 mm
NC(=O)c1ccc(-c2nc(-c3ccccn3)c(-c3ccc4c(c3)OCO4)[nH]2)cc1	Staphylococcus aureus	microbial growth	NCTC8325		MIC	> 30 µM
[H]/N=C(/N)N[C@H]1[C@H](O)[C@@H](O)[C@H](O[C@@H]2O[C@@H](C)[C@](O)(C=O)[C@H]2O[C@@H]2O[C@@H](CO)[C@H](O)[C@@H](O)[C@@H]2NC)[C@@H](N/C(N)=N\[H])[C@@H]1O	Staphylococcus aureus	microbial growth, well diffusion	NCIM5021	1000 µg/mL	inhibition zone	30 mm
O=C(O)c1ccc(-n2cc(COC3=CC(=O)c4ccccc4C3=O)nn2)cc1	Escherichia coli	microbial growth, broth dilution	ATCC25922		IC50	22.6 µg/mL (≈ 60.1 µM)
O=C1NC(=S)S/C1=C\c1c2ccccc2c(-c2ccc(N(c3ccccc3)c3ccccc3)cc2)c2ccccc12	Micrococcus luteus	microbial killing, broth dilution	ATCC10240		MBC	> 1000 µg/mL
CC(C)c1nn(-c2nc3ccc(Br)cc3s2)c2c1C(=O)c1ccccc1-2	Staphylococcus aureus	microbial growth, well diffusion	NCIM5021	500 µg/mL	inhibition zone	11 mm
Cc1ccc(C(C)C)cc1OCc1cn(-c2ccc(F)cc2)nn1	Escherichia coli	microbial growth, broth dilution	ATCC25922		IC50	1580 µg/mL (≈ 4860 µM)
